Most compounds without a hit are left out; they make up all but 3% or so of the library.
Ecoli rRNA inh: reduced GFP signal of wild-type E. coli, primary screen, bacterial rRNA inhibitor project, GFP/RFP fluorescence, OD600, single point | E. coli WT GFP vs humanized-ribosome RFP mutants, 24 h; active compounds read low; DMSO median 0, no signal -100 | GFP signal change (wild-type ribosome), % (test concentration not listed) | 350,000 tested, 1.6% active | AID 720706, 2013;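 active = significant combined selectivity score with lowered wild-type GFP, culture density cut under 30%, mutant RFP and density less affected; inactive = any of these conditions unmet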
PGC1a acetyl inh: inhibitors of PGC1a acetylation signal, primary screen, cell-based, U2OS, AlphaScreen, inhibitor mode | AlphaScreen anti-acetyl-lysine; with virally co-expressed GCN5 acetyltransferase | inhibition, % at 15.6 µM | 350,000 tested, 0.17% active;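 active = every replicate shows inhibition of at least 40%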;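 note: 0% = neutral control wells and 100% = positive control wells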
SIRT5 block: SIRT5 desuccinylase inhibitors, primary screen, biochemical, fluorescence imaging, single point, set 5; Purified SirT5, succinyl-peptide AMC, trypsin-coupled fluorescence; AID 652115, 2013; 330,000 tested, 1.1% active; NAD-dependent protein deacylase sirtuin-5, mitochondrial (Homo sapiens), Q9NXA8; inhibition, % at 15 µM; in the data active = inhibition above about 15%
Target sequence (Q9NXA8 whole entry, looked up): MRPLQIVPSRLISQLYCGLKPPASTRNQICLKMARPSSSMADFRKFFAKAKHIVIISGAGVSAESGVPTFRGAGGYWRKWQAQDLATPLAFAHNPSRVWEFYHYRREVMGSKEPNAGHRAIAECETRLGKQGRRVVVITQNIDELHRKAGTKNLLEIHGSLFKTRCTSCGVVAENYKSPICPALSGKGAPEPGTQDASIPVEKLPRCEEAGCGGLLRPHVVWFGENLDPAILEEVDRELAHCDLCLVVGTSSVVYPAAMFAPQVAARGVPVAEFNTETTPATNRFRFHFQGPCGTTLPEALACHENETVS
S100A4 inh HTS: inhibitors of S100A4-myosin IIA peptide binding, primary screen, biochemical, fluorescence polarization, TAMRA-MyoIIA peptide; 360,000 tested, 0.14% active; Protein S100-A4 (Homo sapiens), P26447; inhibition, % at 10.7 µM; AID 652163, 2013;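 active = mean inhibition of at least 70% across replicates, with every replicate also reaching that level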
Target sequence (P26447 whole entry, looked up): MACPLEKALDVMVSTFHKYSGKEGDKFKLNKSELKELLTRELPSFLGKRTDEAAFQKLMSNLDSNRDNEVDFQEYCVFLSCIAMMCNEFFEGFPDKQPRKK
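Material: S100A4 monomer protein | Medium: HEPES pH 7.2 with CaCl2, KCl, NaCl, DTT, Triton | Reagent: Labelled myosin peptide probe, 5 nM | Doses: One dose per compound | Times: 5 min incubation before reading | Benchmarks: Neutral control DMSO, positive control TFP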
Statin myotox sup: suppressors of statin myotoxicity in C2C12 myotubes, primary screen, cell-based, single point, plate reader; C2C12 myotubes + simvastatin, ATP luminescence, 48 h; scaled: DMSO 0, geranylgeraniol control 100; rescue of ATP level, % at 7.49 µM; 330,000 tested, 0.78% active;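 active = mean ATP rescue above about 67%, or every replicate alone reaching that limit, limit read from the data, passing the limit was not always enough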;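 note: myotubes were challenged with 10 µM simvastatin during compound exposure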
Cneo AK release: Cryptococcus neoformans cell lysis inducers, primary screen, AK release luminescence, single concentration; 360,000 tested, 0.2% active; lysis activity, % at 15 µM; AID 651654, 2012; C. neoformans lysis, adenylate kinase release luminescence, 4 h; normalised: neutral wells 0, clomiphene wells 100;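 active = mean lysis activity across replicates of at least 80%, whatever share of replicates individually reach that level; inactive = mean lysis activity below 80%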
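Assay system: C. neoformans cells. Amount: yeast cell density of 5 × 10^6 cells/mL. Technique: AK luminescence. Buffer or medium: YPD. Times: static 4 h at 37 °C with compound, 1 h detection. Dosing: single-point compound dose. Read-out: lysis from increased AK signal.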
The depositor's hits bear a star; . = not tested or not shown.

SMILES	Ecoli rRNA inh	PGC1a acetyl inh	SIRT5 block	S100A4 inh HTS	Statin myotox sup	Cneo AK release
CCCC#Cc1ccc2c(c1)O[C@@H](CN(C)C)[C@@H](C)CN([C@@H](C)CO)S2(=O)=O	3.5	-3.5	-1.8	1.5	25.9	101.3*
O=C1S/C(=C\c2ccc(O)c([N+](=O)[O-])c2)C(=O)N1Cc1cccc([N+](=O)[O-])c1	17.2	-22.3	-4.2	-2.8	.	3.1
CC1(CCc2ccccc2)NC(=O)N(CC(=O)Nc2ccc(OC(F)F)cc2)C1=O (stereo not drawn)	-28.8*	-3.5	-1.4	5.4	-4.9	-1.7
Cc1ccc(Sc2nc(-c3ccccc3)ccc2C#N)cc1	.	.	.	.	-37.3	3.8
COCC(=O)Nc1ccc2c(c1)C(=O)N(C)[C@H]1CC[C@H](CC(=O)NCc3ccccc3)O[C@H]1CO2	4.3	10.3	-1.4	7.7	5.2	41.0
CC(=O)Nc1ccc(S(=O)(=O)Nc2ccc3nc(C)sc3c2)cc1	-2.4	3.3	0.6	-3.8	89.7*	-0.3
CN(C)C(=O)C[C@H]1C[C@@H]2c3cc(NS(=O)(=O)c4ccccc4)ccc3O[C@@H]2[C@H](CO)O1	4.1	-3.7	-4.2	-1.3	-2.4	-13.6
CC(C)C[C@H]1COc2cc(N3CC[C@H](O)C3)ccc2S(=O)(=O)N1	-7.0	.	33.0*	0.9	.	.
CC1=C(C(=O)OCc2ccccc2)C(c2ccc(-c3ccccc3)cc2)NC(=O)N1CCCC(=O)O (stereo not drawn)	5.2	.	.	2.4	.	.
CO[C@@H]1CN(C)C(=O)c2ccc(NC(=O)C3CC3)cc2OC[C@H](C)N(C(=O)c2ccccc2)C[C@H]1C	-1.2	3.3	-1.1	-2.4	-3.1	-0.6
COc1ccc(C2CC(=O)C(C=NCCO)=C(O)C2)cc1 (stereo not drawn)	4.6	8.3	23.2*	5.1	0.6	-1.1
CC(=O)c1c(COC(=O)c2ccccc2Cl)nc2ccccc2[n+]1[O-]	-35.1*	5.7	-1.1	-0.6	0.2	-2.8
CC(C)C(NC(=O)C1CCCCC1)C(=O)Nc1ccncc1 (stereo not drawn)	.	-0.2	.	.	124.4*	-0.8
O=C(Cc1cccnc1)N1CC[C@H]2[C@H](CO)Nc3ccc(C#Cc4cccc(F)c4)cc3[C@H]21	4.7	4.5	0.9	39.3	.	.
O=C(N[C@@H]1CC[C@@H](CCn2cc(-c3ccccn3)nn2)O[C@@H]1CO)c1ccc(F)cc1	-2.1	-2.6	-3.0	-0.6	-2.8	77.9
CN(C)C(=O)c1ccc(-c2ccc([C@@H]3[C@H]4CN(C(=O)C5CCC5)CC(=O)N4[C@H]3CO)cc2)cc1	1.7	10.5	-3.0	20.1	.	.
CN(C)c1ccc(C2C3C(=O)N(c4ccc(C(=O)O)cc4)C(=O)C3ON2c2ccccc2)cc1 (stereo not drawn)	.	-18.3	.	.	100.9*	-9.1
COc1ccc(S(=O)(=O)CCC(=O)NC2CCCCC2)cc1	.	6.0	.	.	87.2*	0.5
Cc1nc(N)nc(N)c1CCCc1ccc(Cl)c(Cl)c1	-33.1	-5.1	15.0*	-2.2	.	2.3
C/C(=N\NC(=O)C1CC1(c1ccccc1)c1ccccc1)c1cccc([N+](=O)[O-])c1 (stereo not drawn)	8.7	1.3	15.0*	-3.3	.	-0.1
O=C(c1ccc(Oc2cc(Cl)cc(Cl)c2)o1)N1CCCCC1	-48.7*	.	-2.6	-1.2	6.9	0.7
O=C(NC(=S)NNC(=O)c1ccccc1O)c1cccc([N+](=O)[O-])c1	-19.6	.	3.1	-1.2	-13.2	-0.1
C=CC[C@@H](CC(=O)OC(C)(C)C)C(=O)OC[C@@H]1CCCN1C(=O)[C@@H](CC=C)CC(=O)N[C@@H](CO)Cc1ccccc1	0.2	.	25.3*	11.4	3.0	7.7
COc1ccccc1CN1CC[C@H]2[C@H](CO)Nc3ccc(C#Cc4ccccc4)cc3[C@H]21	-54.9	5.9	2.1	-9.0	-89.7	115.2*
Oc1c(CN2CCCCC2)ccc2cccnc12	-13.4*	24.9	-3.9	4.2	-24.2	-9.3
SMILES	Ecoli rRNA inh	PGC1a acetyl inh	SIRT5 block	S100A4 inh HTS	Statin myotox sup	Cneo AK release
COc1ccc(N2CCN(C(=O)c3oc4ccccc4c3C)CC2)cc1	-38.3*	-21.0	-4.0	28.9	.	.
O=C(Cc1ccncc1)NCC[C@H]1CC[C@@H](NC(=O)C2CCCC2)[C@H](CO)O1	4.3	-1.7	-1.7	-0.4	-1.0	1.1
CNC(=O)C[C@@H]1CC[C@H]2[C@H](COc3ccc(NC(=O)Nc4c(C)noc4C)cc3C(=O)N2C)O1	-0.7	2.4	.	.	-8.8	.
CC(=O)NC(=S)Nc1sc2c(c1C(N)=O)CCC(C)C2 (stereo not drawn)	-27.6*	.	-2.0	-0.4	.	.
CC(=O)Nc1cccc(NC(=O)c2ccc(C)c([N+](=O)[O-])c2)c1	-11.4	-3.8	16.6*	-1.5	-11.1	.
O=C(C[C@@H]1C[C@@H]2c3cc(NC(=O)Nc4ccccc4)ccc3O[C@@H]2[C@H](CO)O1)NCc1ccccn1	-0.8	3.7	-3.9	-19.1	2.8	-2.7
O=C(CCN1CCCCC1)N[C@H]1CC[C@@H](CCNS(=O)(=O)c2ccc(Cl)cc2)O[C@H]1CO	-1.1	-0.9	-1.7	82.4*	21.8	7.5
COc1ccc(NC(=O)Nc2cccc3c2O[C@@H](CN(C)S(=O)(=O)c2cccs2)[C@H](C)CN([C@@H](C)CO)C3=O)cc1	-3.6	4.6	-0.8	5.0	.	0.9
CCC(=O)Nc1ccc2c(c1)OC[C@@H](C)N(C(=O)COC)C[C@H](C)[C@@H](OC)CN(C)C2=O	-0.7	-4.9	.	.	-3.3	.
C[C@H](CO)N1C[C@H](C)[C@H](CN(C)C(=O)Nc2cccc3ccccc23)Oc2ncc(-c3cc4ccccc4o3)cc2C1=O	1.4	3.8	6.3	1.6	.	8.8
CCOc1ccc(C(=O)Nc2ccc(C(F)(F)F)n(C)c2=O)cc1	8.3	-5.6	1.1	-0.8	-0.6	-2.2
